We go through seven molecules from ChEMBL document CHEMBL3045452, “Behavioral responses of the diamondback moth, Plutella xylostella, to green leaf volatiles of Brassica oleracea subsp. capitata” (2000).

Each structure is given as a SMILES string. The source made the active and inactive calls. The calls are words filed in the database; no cut-off is given here.

In experiment [1] the test system is Plutella xylostella. In words: Induction of response in mated female Plutella xylostella (diamondback moth) assessed as landing moth level at 10 uL measured after 10 min by wind tunnel bioassays (Rvb hexane = 0%). It counts as functional. Summed up: (§1)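 Wind tunnel 240 × 30 × 30 cm. Moths acclimatized in the room ≥3 h beforehand. Filter-paper dispenser (4 × 2 cm) hung 15 cm high, loaded with 10 µL of GLV, synthetic pheromone (Z11-16:Ald/Z11-16:Ac/Z11-16:OH 1:1:0.01), a 1:1 mix, or hexane. Two moths released per replicate and watched 10 min; 20 replicates (40 insects) per treatment. Hexane control run twice daily; one treatment per day, tunnel washed between treatments.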

The subject of experiment [2] is Plutella xylostella. Kind of experiment: Induction of response in unmated male Plutella xylostella (diamondback moth) assessed as flying moth level at 10 uL measured after 10 min by wind tunnel bioassays (Rvb hexane = 5%). In kind it is functional. The method in brief: as §1
Experiment [3] deals with Plutella xylostella. In words: Induction of response in mated female Plutella xylostella (diamondback moth) assessed as flying moth level at 10 uL in presence of synthetic pheromone measured after 10 min by wind tunnel bioassays (Rvb hexane = 5%). It counts as functional. Summed up: as §1
The subject of experiment [4] is Plutella xylostella. In words: Induction of response in mated male Plutella xylostella (diamondback moth) assessed as flying moth level at 10 uL in presence of synthetic pheromone measured after 10 min by wind tunnel bioassays (Rvb hexane = 0%). In kind it is functional. Summed up:
as §1

Experiment [5] has as its system Plutella xylostella. Kind of experiment: Induction of response in unmated male Plutella xylostella (diamondback moth) assessed as landing moth level at 10 uL measured after 10 min by wind tunnel bioassays (Rvb hexane = 0%). In kind it is functional. The method in brief:
as §1

Experiment [6] relates to Plutella xylostella. In words: Induction of response in mated female Plutella xylostella (diamondback moth) assessed as landing moth level at 10 uL in presence of synthetic pheromone measured after 10 min by wind tunnel bioassays (Rvb hexane = 0%). It counts as functional. The method in brief:
as §1

Experiment [7] deals with Plutella xylostella. Kind of experiment: Induction of response in mated male Plutella xylostella (diamondback moth) assessed as landing moth level at 10 uL measured after 10 min by wind tunnel bioassays (Rvb hexane = 0%). It counts as functional. Summed up:
as §1

Experiment [8] deals with Plutella xylostella. Kind of experiment: Induction of response in unmated male Plutella xylostella (diamondback moth) assessed as flying moth level at 10 uL in presence of synthetic pheromone measured after 10 min by wind tunnel bioassays (Rvb hexane = 5%). It counts as functional. Summed up: as §1
In experiment [9] the test system is Plutella xylostella. Kind of experiment: Induction of response in unmated female Plutella xylostella (diamondback moth) assessed as landing moth level at 10 uL in presence of synthetic pheromone measured after 10 min by wind tunnel bioassays (Rvb hexane = 0%). In kind it is functional. Summed up:
as §1

For experiment [10], the system named is Plutella xylostella. Kind of experiment: Induction of response in mated male Plutella xylostella (diamondback moth) assessed as landing moth level at 10 uL in presence of synthetic pheromone measured after 10 min by wind tunnel bioassays (Rvb hexane = 0%). In kind it is functional. The method in brief:
as §1

Experiment [11] deals with Plutella xylostella. Kind of experiment: Induction of response in unmated male Plutella xylostella (diamondback moth) assessed as landing moth level at 10 uL in presence of synthetic pheromone measured after 10 min by wind tunnel bioassays (Rvb hexane = 0%). In kind it is functional. Summed up: as §1
The test system of experiment [12] is Plutella xylostella. In words: Induction of response in unmated female Plutella xylostella (diamondback moth) assessed as flying moth level at 10 uL measured after 10 min by wind tunnel bioassays (Rvb hexane = 5%). It counts as functional. Summed up: as §1
Experiment [13] has as its system Plutella xylostella. In words: Induction of response in mated male Plutella xylostella (diamondback moth) assessed as flying moth level at 10 uL measured after 10 min by wind tunnel bioassays (Rvb hexane = 0%). It counts as functional. Summed up:
as §1

Experiment [14] relates to Plutella xylostella. Kind of experiment: Induction of response in unmated female Plutella xylostella (diamondback moth) assessed as flying moth level at 10 uL in presence of synthetic pheromone measured after 10 min by wind tunnel bioassays (Rvb hexane = 5%). It counts as functional. The method in brief:
as §1

Experiment [15] deals with Plutella xylostella. Kind of experiment: Induction of response in unmated female Plutella xylostella (diamondback moth) assessed as landing moth level at 10 uL measured after 10 min by wind tunnel bioassays (Rvb hexane = 0%). In kind it is functional. Summed up: as §1
In experiment [16] the test system is Plutella xylostella. In words: Induction of response in mated female Plutella xylostella (diamondback moth) assessed as flying moth level at 10 uL measured after 10 min by wind tunnel bioassays (Rvb hexane = 5%). In kind it is functional. Summed up: as §1
Experiment [17] relates to Plutella xylostella. Kind of experiment: Potentiation of synthetic pheromone attractant activity in female Plutella xylostella (diamondback moth) in cabbage field assessed as female moth attraction level using sticky traps baited with compound and synthetic pheromone at 1:1 ratio by field trapping method relative to compound alone. It counts as functional.
The subject of experiment [18] is Plutella xylostella. Kind of experiment: Attractant activity in male Plutella xylostella (diamondback moth) in cabbage field assessed as moth capture level using sticky traps baited with compound by field trapping method. In kind it is functional, organism-based.
Experiment [19] relates to Plutella xylostella. In words: Potentiation of synthetic pheromone attractant activity in female Plutella xylostella (diamondback moth) in cabbage field assessed as female moth attraction level using sticky traps baited with compound and synthetic pheromone at 1:1 ratio by field trapping method relative to synthetic pheromone alone. It counts as functional.
The test system of experiment [20] is Plutella xylostella. In words: Potentiation of synthetic pheromone attractant activity in male Plutella xylostella (diamondback moth) in cabbage field assessed as moth capture level using sticky traps baited with compound and synthetic pheromone at 1:1 ratio by field trapping method relative to synthetic pheromone alone. It counts as functional.

On to `CCCCCC=O` [HEXANAL], for which the Activity in the experiment on Plutella xylostella [1] worked out at 25%; in the experiment on Plutella xylostella [2], 10%; in the experiment with Plutella xylostella [3], 35%; in the experiment with Plutella xylostella [4] it was 5%; in the experiment with Plutella xylostella [5], 10%; in the experiment on Plutella xylostella [6] it was 25%. The Activity in the experiment with Plutella xylostella [7] was determined as 10%; in the experiment with Plutella xylostella [8], 80%; in the experiment with Plutella xylostella [9] it was 10%; with Plutella xylostella [10], 10%; with Plutella xylostella [11] it was 75%; in the experiment with Plutella xylostella [12], 5%. The Activity in the experiment on Plutella xylostella [13] stood at 5%; in the experiment with Plutella xylostella [14], 10%; in the experiment with Plutella xylostella [15] it was 5%; with Plutella xylostella [16], 30%.

Consider `CCCCCCOC(C)=O` [HEXYL ACETATE], for which the Activity with Plutella xylostella [1] was 10%; in the experiment on Plutella xylostella [2], 10%; in the experiment on Plutella xylostella [3], 20%; in the experiment on Plutella xylostella [4] it was 0%; in the experiment with Plutella xylostella [5] it was 5%; in the experiment on Plutella xylostella [6], 15%. For the same molecule, the Activity came out at 5% in the experiment on Plutella xylostella [7]; 60% in the experiment on Plutella xylostella [8]; 0% in the experiment with Plutella xylostella [9]; 5% in the experiment with Plutella xylostella [10]; 55% in the experiment on Plutella xylostella [11]; 5% in the experiment on Plutella xylostella [12]. The Activity is recorded as 0% in the experiment with Plutella xylostella [13], 5% with Plutella xylostella [14], 0% with Plutella xylostella [15] and 5% in the experiment with Plutella xylostella [16].

For `CC/C=C\CCO` [CIS-3-HEXENOL], the Activity with Plutella xylostella [1] worked out at 40%; in the experiment on Plutella xylostella [2], 25%; in the experiment on Plutella xylostella [3], 40%; in the experiment with Plutella xylostella [4], 15%; with Plutella xylostella [5], 15%; in the experiment with Plutella xylostella [6] it was 45%. Besides, the Activity was 10% in the experiment with Plutella xylostella [7]; 85% in the experiment with Plutella xylostella [8]; 20% in the experiment with Plutella xylostella [9]; 20% in the experiment with Plutella xylostella [10]; 80% in the experiment with Plutella xylostella [11]; 10% in the experiment on Plutella xylostella [12]. Further, the Activity in the experiment on Plutella xylostella [13] is reported as 0%; in the experiment on Plutella xylostella [14], 10%; in the experiment with Plutella xylostella [15], 15%; in the experiment with Plutella xylostella [16], 40%.

With `CCCCCCO` [1-HEXANOL], the Activity in the experiment with Plutella xylostella [1] worked out at 20%; with Plutella xylostella [2], 15%; with Plutella xylostella [3] it was 25%; with Plutella xylostella [4], 5%; with Plutella xylostella [5] it was 5%; with Plutella xylostella [6], 25%. For the same molecule, the Activity in the experiment with Plutella xylostella [7] stood at 5%; with Plutella xylostella [8] it was 75%; with Plutella xylostella [9] it was 5%; in the experiment with Plutella xylostella [10], 10%; in the experiment with Plutella xylostella [11], 70%; in the experiment with Plutella xylostella [12], 5%. Further, the Activity in the experiment on Plutella xylostella [13] is 0%; with Plutella xylostella [14], 5%; in the experiment with Plutella xylostella [15], 5%; in the experiment with Plutella xylostella [16] it was 15%.

Regarding `CC/C=C\CCOC(C)=O` [(Z)-hex-3-en-1-yl acetate], the Activity with Plutella xylostella [1] is on record as 55%; with Plutella xylostella [2], 40%; in the experiment with Plutella xylostella [3], 65%; in the experiment with Plutella xylostella [4], 35%; in the experiment with Plutella xylostella [5], 25%; in the experiment with Plutella xylostella [6], 60%. For the same molecule, the Activity in the experiment with Plutella xylostella [7] was found to be 20%; in the experiment on Plutella xylostella [8] it was 100%; in the experiment with Plutella xylostella [9], 30%; in the experiment on Plutella xylostella [10] it was 35%; in the experiment on Plutella xylostella [11], 95%; in the experiment on Plutella xylostella [12], 20%. The Activity in the experiment on Plutella xylostella [13] came out at 30%; in the experiment on Plutella xylostella [20], 20%; with Plutella xylostella [14] it was 25%; in the experiment with Plutella xylostella [15], 25%; in the experiment with Plutella xylostella [16] it was 60%. Besides, the “fold change (FC)” value is recorded as 3 in the experiment with Plutella xylostella [17] and 6 in the experiment with Plutella xylostella [19]. Besides, in the experiment with Plutella xylostella [18], the result was inactive.

Consider `CCC/C=C/C=O`, for which the Activity with Plutella xylostella [1] came to 50%; with Plutella xylostella [2], 30%; in the experiment on Plutella xylostella [3] it was 50%; in the experiment with Plutella xylostella [4], 25%; in the experiment on Plutella xylostella [5], 20%; with Plutella xylostella [6], 50%. Besides, the Activity in the experiment with Plutella xylostella [7] amounted to 15%; with Plutella xylostella [8], 90%; in the experiment with Plutella xylostella [9], 20%; with Plutella xylostella [10] it was 25%; in the experiment on Plutella xylostella [11], 85%; in the experiment with Plutella xylostella [12], 20%. Moreover, the Activity in the experiment on Plutella xylostella [13] came out at 20%; with Plutella xylostella [14], 25%; in the experiment on Plutella xylostella [15] it was 15%; in the experiment with Plutella xylostella [16], 55%.

As for `C=CC(O)CCC` (stereo unspecified), the Activity is recorded as 20% with Plutella xylostella [1]; 20% in the experiment with Plutella xylostella [2]; 35% with Plutella xylostella [3]; 5% in the experiment on Plutella xylostella [4]; 10% in the experiment with Plutella xylostella [5]; 20% in the experiment with Plutella xylostella [6]. Moreover, the Activity in the experiment with Plutella xylostella [7] was found to be 5%; in the experiment on Plutella xylostella [8], 65%; with Plutella xylostella [9], 5%; in the experiment with Plutella xylostella [10], 10%; in the experiment with Plutella xylostella [11], 60%; in the experiment with Plutella xylostella [12] it was 0%. Moreover, the Activity in the experiment on Plutella xylostella [13] is on record as 0%; with Plutella xylostella [14], 0%; in the experiment on Plutella xylostella [15], 5%; with Plutella xylostella [16], 10%.
